Measured values taken from ChEMBL document CHEMBL2040794, “Synthesis and structure-activity analysis of new phosphonium salts with potent activity against African trypanosomes” (J Med Chem, 2012).

Key:
[1] = tested on: Trypanosoma brucei brucei; test: Antitrypanosomal activity against diminazene aceturate-resistant TbAT1 gene-deficient Trypanosoma brucei brucei AT1-KO after 3 days by alamar blue assay; assay type: functional, organism-based
In short: (§1)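 Bloodstream-form T. b. brucei (wild-type s427; TbAT1-KO, made from s427 by TbAT1 deletion; B48, selected from TbAT1-KO in vitro on pentamidine, lacking functional HAPT1). Cells were exposed to compound for 48 h, then resazurin (Alamar blue) was added for a further 24 h. A single fluorescence reading gave EC50.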

[2] = tested on: Trypanosoma brucei brucei; test: Resistance factor, ratio of EC50 for diminazene-, pentamidine-, and melaminophenyl arsenical-resistant HAPT1-deficient Trypanosoma brucei brucei B48 to EC50 for wild type Trypanosoma brucei brucei Lister 427; assay type: functional
In short: (§2)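 Resistance factor is the EC50 in the resistant line (TbAT1-KO or B48) divided by the EC50 in wild-type s427. […] Resistant and wild-type EC50s were compared by Student t-test.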

[3] = tested on: Trypanosoma brucei brucei; test: Antitrypanosomal activity against wild type Trypanosoma brucei brucei Lister 427 after 3 days by alamar blue assay; assay type: functional, organism-based; in short: as §1
[4] = tested on: Trypanosoma brucei brucei; test: Antitrypanosomal activity against diminazene-, pentamidine-, and melaminophenyl arsenical-resistant HAPT1-deficient Trypanosoma brucei brucei B48 after 3 days by alamar blue assay; assay type: functional, organism-based; in short: as §1
[5] = Selectivity index, ratio of EC50 for rat L6 cells to EC50 for Trypanosoma brucei rhodesiense STIB900; assay type: toxicity, cell-based; conditions: for selectivity ratio: L6 cells, read-out: Ratio EC50; for Ratio EC50: l6
In short: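 Ratio of EC₅₀ in L6 cells to EC₅₀ against T. b. rhodesiense STIB900, both from Alamar blue assays.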

[6] = Selectivity index, ratio of EC50 for human HEK cells to EC50 for wild type Trypanosoma brucei brucei Lister 427; assay type: toxicity, cell-based, HEK293; conditions: for selectivity ratio: HEK cells, read-out: Ratio EC50; for Ratio EC50: hek293
In short: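 Ratio of EC₅₀ in HEK cells to EC₅₀ in wild-type T. b. brucei s427, both from resazurin assays.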

[7] = tested on: Trypanosoma brucei rhodesiense; test: Antitrypanosomal activity against Trypanosoma brucei rhodesiense STIB900 infected in rat L6 cells after 72 hrs by alamar blue assay; assay type: functional, organism-based
[8] = tested on: Trypanosoma brucei brucei; test: Resistance factor, ratio of EC50 for diminazene aceturate-resistant TbAT1 gene-deficient Trypanosoma brucei brucei AT1-KO to EC50 for wild type Trypanosoma brucei brucei Lister 427; assay type: functional; in short: as §2
L6 = test: Cytotoxicity against rat L6 cells after 72 hrs by alamar blue assay; assay type: cell-based
[9] = Cytotoxicity against human HEK cells after 3 days by alamar blue assay; assay type: cell-based, HEK293
In short: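 Human embryonic kidney cells tested by resazurin (Alamar blue) assay: 48 h with compound, then 24 h more after dye addition, single reading; EC₅₀ derived.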

[10] = Trypanosoma brucei, AT1-KO, 72 h
[11] = Trypanosoma brucei, Lister 427, 72 h
[12] = Trypanosoma brucei, STIB900, 72 h

| Structure (SMILES) | EC50 [1, 10] [nM] | Ratio EC50 [2] | EC50 [3, 11] [nM] | EC50 ([4]; Trypanosoma brucei, B48, 72 h) [nM] | selectivity ratio [5] | selectivity ratio [6] | EC50 [7, 12] [nM] | Ratio EC50 [8] | EC50 (L6; Rattus norvegicus, L6, 72 h) [nM] | EC50 ([9]; Homo sapiens, HEK293, 72 h) [nM] | EC50 [1] [nM] | EC50 [3] [nM] | EC50 [4] [nM] | Ratio EC50 [5] | Ratio EC50 [6] | EC50 [7] [nM] | EC50 (L6; l6) [nM] | EC50 ([9]; hek293) [nM] |
| --- | --- | --- | --- | --- | --- | --- | --- | --- | --- | --- | --- | --- | --- | --- | --- | --- | --- | --- |
| Cc1ccc([P+](Cc2ccc(Oc3ccccc3)cc2)(c2ccc(C)cc2)c2ccc(C)cc2)cc1.[Br-] | 13 | 0.7 | 15 | 10 | 131 | 1140 | 2 | 0.8 | 263 | 17600 | – | – | – | – | – | – | – | – |
| COc1ccc([P+](Cc2ccc(C(=O)c3ccc(C[P+](c4ccc(OC)cc4)(c4ccc(OC)cc4)c4ccc(OC)cc4)cc3)cc2)(c2ccc(OC)cc2)c2ccc(OC)cc2)cc1.[Br-].[Br-] | 520 | 0.7 | 320 | 230 | 40 | 529 | 290 | 1.6 | 11800 | 172000 | – | – | – | – | – | – | – | – |
| O=C(c1ccc(C[P+](c2ccc(Cl)cc2)(c2ccc(Cl)cc2)c2ccc(Cl)cc2)cc1)c1ccc(C[P+](c2ccc(Cl)cc2)(c2ccc(Cl)cc2)c2ccc(Cl)cc2)cc1.[Br-].[Br-] | 1370 | 1 | 940 | 950 | 18 | 67 | 410 | 1.5 | 7200 | 63000 | – | – | – | – | – | – | – | – |
| CC(C)[P+](Cc1ccc(Oc2ccc(C[P+](c3ccccc3)(c3ccccc3)C(C)C)cc2)cc1)(c1ccccc1)c1ccccc1.[Br-].[Br-] | 330 | 1 | 330 | 330 | 8.6 | > 900 | 585 | 1 | 5000 | > 300000 | – | – | – | – | – | – | – | – |
| CCCCCCCC[P+](CCCCCCCC)(CCCCCCCC)Cc1ccc(C(=O)c2ccc(C[P+](CCCCCCCC)(CCCCCCCC)CCCCCCCC)cc2)cc1.[Br-].[Br-] | 61 | 1.1 | 42 | 45 | 5 | 639 | 220 | 1.4 | 1000 | 27000 | – | – | – | – | – | – | – | – |
| C[P+](Cc1ccc(C(=O)c2ccc(C[P+](C)(c3ccccc3)c3ccccc3)cc2)cc1)(c1ccccc1)c1ccccc1.[Br-].[Br-] | 2080 | 1.3 | 1530 | 2050 | 177 | > 200 | 656 | 1.4 | 116000 | > 300000 | – | – | – | – | – | – | – | – |
| O=C(c1ccc(C[P+](Cc2ccccc2)(c2ccccc2)c2ccccc2)cc1)c1ccc(C[P+](Cc2ccccc2)(c2ccccc2)c2ccccc2)cc1.[Br-].[Br-] | 1020 | 1.3 | 810 | 1030 | 67 | > 370 | 480 | 1.3 | 32000 | > 300000 | – | – | – | – | – | – | – | – |
| Cc1ccc([P+](CCc2ccc(CCc3ccc(CC[P+](c4ccc(C)cc4)(c4ccc(C)cc4)c4ccc(C)cc4)cc3)cc2)(c2ccc(C)cc2)c2ccc(C)cc2)cc1.[Cl-].[Cl-] | 94 | 0.7 | 125 | 89 | 40.3 | 103 | 27 | 0.8 | 1090 | 12800 | – | – | – | – | – | – | – | – |
| O=C(c1ccc(C[P+](c2ccccc2)(C2CCCCC2)C2CCCCC2)cc1)c1ccc(C[P+](c2ccccc2)(C2CCCCC2)C2CCCCC2)cc1.[Br-].[Br-] | 260 | 1.2 | 240 | 290 | 72 | > 1270 | 320 | 1.1 | 22900 | > 300000 | – | – | – | – | – | – | – | – |
| Cc1ccccc1[P+](Cc1ccc(C(=O)c2ccc(C[P+](c3ccccc3)(c3ccccc3)c3ccccc3C)cc2)cc1)(c1ccccc1)c1ccccc1.[Br-].[Br-] | 240 | 1.1 | 200 | 220 | 88 | 1100 | 160 | 1.2 | 14000 | 214000 | – | – | – | – | – | – | – | – |
| Cc1ccc([P+](Cc2ccc(CCCc3ccc(C[P+](c4ccc(C)cc4)(c4ccc(C)cc4)c4ccc(C)cc4)cc3)cc2)(c2ccc(C)cc2)c2ccc(C)cc2)cc1.[Cl-].[Cl-] | – | 0.6 | – | – | – | – | – | 0.7 | – | – | 66 | 100 | 62 | 27.3 | 127 | 63 | 1720 | 12700 |
| Cc1ccc([P+](Cc2ccc(C(=O)c3ccc(C[P+](c4ccc(C)cc4)(c4ccc(C)cc4)c4ccc(C)cc4)cc3)cc2)(c2ccc(C)cc2)c2ccc(C)cc2)cc1.[Br-].[Br-] | – | 0.8 | 110 | 90 | – | – | – | 1.6 | – | – | 18 | – | – | 49 | 1266 | 220 | 10800 | 141000 |
| COc1ccccc1[P+](Cc1ccc(Oc2ccc(C[P+](c3ccccc3OC)(c3ccccc3OC)c3ccccc3OC)cc2)cc1)(c1ccccc1OC)c1ccccc1OC.[Br-].[Br-] | 57 | 0.8 | 56 | 45 | 8 | 2520 | 153 | 1 | 1270 | 141000 | – | – | – | – | – | – | – | – |
| Cc1ccc([P+](Cc2ccc(C(=O)c3ccccc3)cc2)(c2ccccc2)c2ccccc2)cc1.[Br-] | 150 | 0.7 | 150 | 100 | 29 | 504 | 267 | 1 | 7720 | 76800 | – | – | – | – | – | – | – | – |
| Cc1cccc([P+](Cc2ccc(C(=O)c3ccccc3)cc2)(c2cccc(C)c2)c2cccc(C)c2)c1.[Br-] | 150 | 0.7 | 170 | 110 | 9.5 | 281 | 274 | 0.8 | 2610 | 48200 | – | – | – | – | – | – | – | – |
| O=C(c1ccc(C[P+](c2cccc3ccccc23)(c2cccc3ccccc23)c2cccc3ccccc23)cc1)c1ccc(C[P+](c2cccc3ccccc23)(c2cccc3ccccc23)c2cccc3ccccc23)cc1.[Br-].[Br-] | 339 | 1 | 180 | 180 | 12 | 502 | 400 | 1.8 | 4900 | 92000 | – | – | – | – | – | – | – | – |
| Cc1ccc([P+](Cc2ccc(CCc3ccc(C[P+](c4ccc(C)cc4)(c4ccc(C)cc4)c4ccc(C)cc4)cc3)cc2)(c2ccc(C)cc2)c2ccc(C)cc2)cc1.[Cl-].[Cl-] | – | 0.8 | – | – | – | – | – | 0.5 | – | – | 30 | 58 | 45 | 33.8 | 404 | 50 | 1690 | 23300 |
| CCCCCC[P+](CCCCCC)(CCCCCC)Cc1ccc(C(=O)c2ccccc2)cc1.[Br-] | 8 | 1.9 | 11 | 22 | 15 | 1200 | 103 | 0.7 | 1610 | 13400 | – | – | – | – | – | – | – | – |
| O=C(c1ccc(C[P+](c2cccs2)(c2cccs2)c2cccs2)cc1)c1ccc(C[P+](c2cccs2)(c2cccs2)c2cccs2)cc1.[Br-].[Br-] | 520 | 1 | 330 | 330 | 58 | 785 | 290 | 1.6 | 16600 | 260000 | – | – | – | – | – | – | – | – |
| CCCC[P+](CCCC)(CCCC)Cc1ccc(C(=O)c2ccc(C[P+](CCCC)(CCCC)CCCC)cc2)cc1.[Br-].[Br-] | 1320 | 3.4 | 480 | 1630 | 315 | > 620 | 355 | 2.7 | 112000 | > 300000 | – | – | – | – | – | – | – | – |
